Source: PubChem BioAssay
KCNQ1 inh – human KCNQ1 channel inhibition; P51787; CHO-K1 KCNQ1, FluxOR thallium flux fluorescence; hits give high values; B-score at 10 µM; 310,000 compounds, 1.3% hits;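 active = compounds whose thallium flux B-score, printed positive for inhibition, exceeds three library SD while starting fluorescence stays within three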;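 note: channel opened by potassium depolarization with thallium stimulus after 20 min compound exposure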
hERG protect – hERG (human) protection from proarrhythmic block; CHO-hERG, FluxOR thallium flux, dofetilide IC70 present; activation (rescue from dofetilide block), less the hit threshold, % at 10 µM; 310,000 compounds, 0.51% hits; AID 1511;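 active = activation above the mean of controls blocked by dofetilide plus 5 SD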;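 note: thallium influx through hERG after potassium depolarization seen as dye fluorescence rise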
Target sequence (Q12809 whole entry, looked up): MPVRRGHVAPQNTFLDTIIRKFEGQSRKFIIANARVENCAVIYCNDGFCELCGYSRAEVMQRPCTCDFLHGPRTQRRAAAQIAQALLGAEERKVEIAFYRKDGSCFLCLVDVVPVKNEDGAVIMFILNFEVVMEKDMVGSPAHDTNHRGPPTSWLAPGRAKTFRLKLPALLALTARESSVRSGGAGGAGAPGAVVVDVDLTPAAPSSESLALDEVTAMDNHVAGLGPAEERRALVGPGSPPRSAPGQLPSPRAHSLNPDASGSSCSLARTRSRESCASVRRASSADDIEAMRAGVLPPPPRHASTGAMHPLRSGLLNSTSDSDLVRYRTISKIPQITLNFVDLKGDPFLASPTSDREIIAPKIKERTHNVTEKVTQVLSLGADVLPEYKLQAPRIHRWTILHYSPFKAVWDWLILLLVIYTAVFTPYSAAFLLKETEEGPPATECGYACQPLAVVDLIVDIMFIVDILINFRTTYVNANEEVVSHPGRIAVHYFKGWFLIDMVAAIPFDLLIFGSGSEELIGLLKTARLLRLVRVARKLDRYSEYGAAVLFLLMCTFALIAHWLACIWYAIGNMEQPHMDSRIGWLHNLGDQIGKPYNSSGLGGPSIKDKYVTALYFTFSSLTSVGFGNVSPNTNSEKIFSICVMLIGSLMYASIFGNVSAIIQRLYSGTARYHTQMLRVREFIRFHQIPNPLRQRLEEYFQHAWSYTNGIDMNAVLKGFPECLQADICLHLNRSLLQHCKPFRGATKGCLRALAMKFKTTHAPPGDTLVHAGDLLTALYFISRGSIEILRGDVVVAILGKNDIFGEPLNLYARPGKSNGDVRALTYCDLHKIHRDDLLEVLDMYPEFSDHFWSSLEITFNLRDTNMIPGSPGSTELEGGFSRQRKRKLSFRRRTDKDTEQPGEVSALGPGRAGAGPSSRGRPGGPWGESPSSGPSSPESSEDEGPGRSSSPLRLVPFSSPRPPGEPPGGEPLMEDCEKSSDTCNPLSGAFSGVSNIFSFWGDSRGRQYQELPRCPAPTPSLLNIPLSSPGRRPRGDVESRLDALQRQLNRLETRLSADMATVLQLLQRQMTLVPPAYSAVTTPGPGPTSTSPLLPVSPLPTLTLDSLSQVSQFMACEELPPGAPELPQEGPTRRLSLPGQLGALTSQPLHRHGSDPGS
KCNK3 block – human KCNK3 channel inhibition, primary screen; O14649; CHO-KCNK3 thallium flux, FluxOR fluorescence; hits give low values; B-score at 10 µM; 340,000 compounds, 0.84% hits;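 active = B-score under library mean minus 4 SD, starting fluorescence ratio at most library mean plus 5 SD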;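 note: more negative B-score means stronger inhibition of thallium flux through KCNK3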
KCNQ1 pot – potentiates or activates the human KCNQ1 potassium channel | P51787 | CHO-K1 KCNQ1, thallium flux FluxOR fluorescence; hits give high values | B-score at 10 µM | 310,000 compounds, 0.35% hits | AID 2648;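 active = fluorescence ratio B-score, a plate-corrected score, at least three library SD, with initial intensity B-score within 5 SD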
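System: Stable KCNQ1 CHO-K1 line | Incubation: 90 min dye loading and 20 min compound exposure, both at room temperature | Measure: Ratio B score | Medium: Assay buffer for compound exposure, DMSO matched across wells | Compound dosing: Single-concentration screen | Probe or stimulus: K+/Tl+ depolarizing stimulus | Measured by: Kinetic FluxOR fluorescence, 10 s baseline plus 110 s post-stimulus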
KCNK9 inh – inhibitors of human KCNK9 two-pore domain potassium channel; B-score at 10 µM; 310,000 compounds, 1.2% hits; HEK293 KCNK9, FluxOR thallium flux fluorescence; hits give low values; AID 488922;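 active = ratio B-score over 3 SD below the library mean, with starting fluorescence within 5 SD of its mean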;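 note: negative B-score means less thallium flux so channel inhibition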
Kir21 inh – blocks the mouse Kir2.1 inward-rectifier potassium channel; HEK293-Kir2.1, FluxOR thallium flux fluorescence; hits give low values; P35561; B-score at 10 µM; 310,000 compounds, 0.85% hits; AID 1672;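 active = fluorescence ratio B-score at or below minus 3 SD of library scores, with starting-brightness B-score within 2 SD, cut at about -4.2 in these data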;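 note: channel flux triggered by added potassium and thallium sulfate stimulus; B-score of peak minus minimum fluorescence over baseline after thallium stimulus; more negative B-score means stronger Kir2.1 block with less thallium influx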
KCNQ1 inh valid – reconfirmed blocker of the human KCNQ1 potassium channel. shares compounds with KCNQ1 inh. KCNQ1 cell line, FluxOR thallium flux fluorescence. inhibition, % at 10 µM. 1,600 compounds, 93% hits. AID 588353;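 active = primary screen active, with duplicate mean exceeding buffer control mean plus 3 SD of buffer wells, cut at about 28% in these data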
CHO KCNQ1 ctr – counter-screen for KCNQ1 inhibitors: effect in parental CHO cells; AID 588366; parental CHO-K1, FluxOR thallium flux fluorescence ratio; hits give low values; zero means no signal rise above baseline; fluorescence ratio (Tl flux) at 10 µM; shares compounds with KCNQ1 inh; 1,600 compounds, 21% hits;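 active = mean of duplicate thallium-flux fluorescence ratios in parental host cells more than 5 SD below the buffer control mean, cut at about 0.38 in these data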;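 note: ratio is peak minus minimum fluorescence divided by baseline fluorescence; actives read low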
KCNQ1 ephys val – blocks human KCNQ1 current in automated patch clamp; shares compounds with KCNQ1 inh; KCNQ1-CHO cells; calls only at 10 µM; 490 compounds, 20% hits; AID 624120;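 active = KCNQ1 current drop exceeding 3 SD of negative control wells, seen in both duplicate runs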;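 note: steady state current during a 2 s step from -80 to +40 mV; negative values mean current inhibition and positive values mean potentiation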
KCNQ2 inh – selectivity of KCNQ1 inhibitors: inhibition of rat KCNQ2 channel; shares compounds with KCNQ1 inh; KCNQ2 cells, FluxOR thallium flux fluorescence; inhibition, % at 10 µM; 1,600 compounds, 71% hits; AID 651746;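 active = mean percent inhibition of the KCNQ2 thallium signal more than 5 SD above the buffer-only control wells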;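 note: KCNQ2 expressed in CHO cells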
KCNQ1 KCNE1 spec – selectivity of KCNQ1 inhibitors: inhibition of human KCNQ1/KCNE1 channel; shares compounds with KCNQ1 inh; KCNQ1/KCNE1 cells, FluxOR thallium flux fluorescence; 1,600 compounds, 77% hits; inhibition, % at 10 µM; AID 652147;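 active = mean percent inhibition of duplicate wells above the buffer-only control mean plus 3 SD of those controls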
KCNK9 block conf – human KCNK9 inhibitor confirmation; AID 492992; shares compounds with KCNK9 inh; 4,900 compounds, 43% hits; HEK293 KCNK9 cells, FluxOR thallium flux fluorescence; inhibition, % at 10 µM;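 active = thallium signal inhibited by more than 5 SD of the compound-free buffer control wells, on both duplicate plates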
Kir2-1 spec – selectivity of KCNK9 modulators against mouse Kir2.1; shares compounds with KCNK9 inh; Kir2.1 cells, FluxOR thallium flux fluorescence; inhibition, % at 10 µM; 4,900 compounds, 4% hits;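 active = thallium signal drop more than 5 SD beyond the mean of the no-compound control wells, seen in both duplicate plates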;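 note: signal is fluorescence rise after thallium addition divided by baseline fluorescence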
HEK293 Tl ctr – second check of KCNK9 modulator effects in non-induced HEK293 cells; shares compounds with KCNK9 inh; AID 492997; 4,900 compounds, 40% hits; inhibition, % at 10 µM; FluxOR thallium flux;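 active = thallium signal drop beyond 5 SD of the untreated control mean, on both duplicate plates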
KCNK3 confirm – human KCNK3 channel inhibition, confirmation assay; shares compounds with KCNK3 block; CHO-KCNK3 thallium flux, FluxOR fluorescence; 0% buffer, 100% carvedilol maximal block; ratio percent of control, % at 10 µM; 2,400 compounds, 99% hits; AID 651638;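 active = ratio percent of control, averaged over triplicates, above buffer control mean plus 5 SD, cut at about 64% in these data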;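 note: ratio is the fluorescence rise from min to max over baseline after thallium stimulus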
KCNK3 uninduced – activity in cells without induced KCNK3 expression. shares compounds with KCNK3 block. non-induced KCNK3 parental cells, FluxOR thallium flux; hits give low values. thallium flux ratio (lower = more inhibition) at 10 µM. 2,400 compounds, 40% hits;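 active = thallium flux ratio, averaged over three wells, more than 5 SD below the buffer control mean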;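 note: host cells are CHO cells without KCNK3 induction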
A number is an active result; i = inactive; nt = not tested or not shown; + = active, no number. Hits are enriched below; roughly 3.8% of the tested compounds scored in any of these assays.

SMILES | KCNQ1 inh | hERG protect | KCNK3 block | KCNQ1 pot | KCNK9 inh | Kir21 inh | KCNK9 block conf | Kir2-1 spec | HEK293 Tl ctr | others
CCOC(=O)Nc1ccc2c(c1)N(C(=O)CN)c1ccccc1CC2 | i | i | i | i | i | i | nt | nt | nt
O=C(CN1CCN(Cc2ccccc2Cl)C1=O)N1CCCCCC1 | i | i | i | i | i | i | nt | nt | nt
Cc1ccc(Cl)cc1N1CCN(C(=O)c2cc3c(=O)n(C)c4ccccc4c3n2C)CC1 | 15 | i | -16 | i | i | i | nt | nt | nt | KCNQ1 inh valid=119.5;CHO KCNQ1 ctr=i;KCNQ1 ephys val=i;KCNQ2 inh=126.3%;KCNQ1 KCNE1 spec=i;KCNK3 confirm=137.3;KCNK3 uninduced=i
COC(=O)c1cc(-c2cc(OC)ccc2OC)nc2c1c(=O)n(C)c(=O)n2Cc1ccccc1 | i | i | -11 | i | i | i | i | i | i | KCNK3 confirm=101;KCNK3 uninduced=i
FC(F)(F)c1ccc(-c2nc(=S)[nH][nH]2)cc1 | i | i | i | i | i | i | i | i | i
COc1cccc(OCc2nc(-c3ccc(Br)o3)no2)c1 | i | i | i | i | i | i | i | i | i
COc1ccc(C(=O)C2CCCN(C(=O)c3noc4c3CCCC4)C2)c(C)c1 (stereo not given) | i | i | i | i | i | i | i | i | i
O=C(/C=C/c1ccco1)OCC(=O)N1CCCCC1 | nt | nt | i | nt | nt | nt | nt | nt | nt
O=C(CCc1cn(Cc2ccc(F)cc2)c2ccccc12)N1CCOCC1 | i | i | i | i | i | i | nt | nt | nt
COC(=O)c1ccc(N=C2SCC(=O)N2C)cc1 | i | i | i | i | i | i | nt | nt | nt
CN(c1ccccc1C(=O)Nc1ccc(F)c(Cl)c1)S(C)(=O)=O | i | i | i | i | i | i | nt | nt | nt
Cc1ccc2c(c1)N(CCC(=O)NC1CCCCC1)C(=O)CO2 | i | i | i | i | i | i | i | i | i
O=S(=O)(Nc1ccccc1O)c1ccc(-c2ccccc2)cc1 | 15 | i | -10.8 | i | i | i | nt | nt | nt | KCNQ1 inh valid=136.0;CHO KCNQ1 ctr=i;KCNQ1 ephys val=i;KCNQ2 inh=94.0%;KCNQ1 KCNE1 spec=76.5%;KCNK3 confirm=120.0;KCNK3 uninduced=i
COc1ccccc1CCNC(=O)c1cc(COc2cccc(C(F)(F)F)c2)on1 | 7 | i | i | i | i | i | i | i | i | KCNQ1 inh valid=100;CHO KCNQ1 ctr=i;KCNQ1 ephys val=i;KCNQ2 inh=88%;KCNQ1 KCNE1 spec=98%
COc1ccccc1C(=O)Nc1nnc(S(=O)(=O)N(C)Cc2ccccc2)s1 | 17 | i | -12 | i | i | i | nt | nt | nt | KCNQ1 inh valid=140;CHO KCNQ1 ctr=0.37;KCNQ2 inh=122%;KCNQ1 KCNE1 spec=+;KCNK3 confirm=115;KCNK3 uninduced=0.1
CC(C)(C)c1ccc(C(=O)Nc2ccc(Oc3cccnc3)nc2)cc1 | i | i | i | i | i | i | nt | nt | nt
O=C(CSc1nc2ccccc2c(=O)n1Cc1ccco1)NCc1ccccc1 | i | i | i | i | i | i | nt | nt | nt
O=S(=O)(c1ccccc1F)N1CCN(CCc2ccccc2)CC1 | i | i | i | i | i | i | i | i | i
O=C(CCCOc1ccc(Cl)cc1Cl)N1CCCc2ccccc21 | 8 | i | -11.5 | i | i | i | i | i | 33.0% | KCNQ1 inh valid=112.5;CHO KCNQ1 ctr=i;KCNQ1 ephys val=i;KCNQ2 inh=92.0%;KCNQ1 KCNE1 spec=167.0%;KCNK3 confirm=122.3;KCNK3 uninduced=0.144
COc1ccc(C2c3[nH]c4ccccc4c3CCN2Cc2cccn2-c2ncccn2)cc1C (stereo not given) | i | i | -13 | i | -18 | i | 54% | i | 36% | KCNK3 confirm=131;KCNK3 uninduced=0.14
Cc1ccc(C(=O)Nc2cc([N+](=O)[O-])ccc2C)cc1 | i | i | i | i | i | i | nt | nt | nt
COc1cc(/C=C/C(=O)c2ccc(NS(=O)(=O)c3ccc(C)cc3)cc2)ccc1OC(F)F | i | i | i | i | i | i | i | i | i
CC(C)N(C(=O)CSc1nnc(NC(=O)Cc2cccs2)s1)C(C)C | i | i | i | i | i | i | nt | nt | nt
O=C(NCc1ccccc1)C1(c2ccccc2)CCN(S(=O)(=O)c2ccccc2)CC1 | i | i | i | i | i | i | i | i | i
Cc1ccc(C2CC2C(=O)NNC(=S)Nc2cccc(C)c2)cc1 (stereo not given) | i | i | i | i | i | i | i | i | i
SMILES | KCNQ1 inh | hERG protect | KCNK3 block | KCNQ1 pot | KCNK9 inh | Kir21 inh | KCNK9 block conf | Kir2-1 spec | HEK293 Tl ctr | others
O=C(c1ccc2nccnc2c1)N1CCN(c2ccccc2)CC1 | i | i | i | i | i | i | nt | nt | nt
CC(Cc1cccs1)NC(=O)Nc1cccc(Cl)c1 (stereo not given) | 9 | i | -11 | i | -18 | i | 53% | i | 32% | KCNQ1 inh valid=127;CHO KCNQ1 ctr=i;KCNQ1 ephys val=+;KCNQ2 inh=i;KCNQ1 KCNE1 spec=71%;KCNK3 confirm=109;KCNK3 uninduced=i
CCOC(=O)Cn1c(=O)cc(C)c2cccc(C)c21 | i | i | i | i | i | i | i | i | i
Cc1ccc(NC(=O)COc2ccc(N(C)C(=O)C(C)(C)C)cc2)cc1S(=O)(=O)N1CCCCC1 | nt | nt | i | nt | nt | nt | nt | nt | nt
Cc1cccc(NC(=O)Nc2ccc(Cl)cc2)n1 | i | i | i | i | i | i | nt | nt | nt
NC(=O)C1(c2ccccc2)OC1c1ccccc1 (stereo not given) | i | i | i | i | i | i | nt | nt | nt
O=C(Cc1cccs1)NCCSc1c(-c2ccc(Cl)cc2)[nH]c2ccccc12 | 19 | i | -14.4 | i | -13.8 | i | 53.5% | i | 32.0% | KCNQ1 inh valid=134.0;CHO KCNQ1 ctr=0.345;KCNQ2 inh=124.0%;KCNQ1 KCNE1 spec=186.0%;KCNK3 confirm=132.0;KCNK3 uninduced=0.146
CCOC(=O)c1sc2nc(CC(=O)OC)nc(N3CCN(c4ccc(OC)cc4)CC3)c2c1C | i | i | i | i | i | i | i | i | i
